Results: ChEMBL document CHEMBL4819008, “Design, synthesis, and evaluation of "dual-site"-binding diarylpyrimidines targeting both NNIBP and the NNRTI adjacent site of the HIV-1 reverse transcriptase” (Eur J Med Chem, 2021)

Tests used:
[1] = tested on: Human immunodeficiency virus 1; assay: Antiviral activity against wild type HIV1 NL4-3 infected in human TZM-bl cells assessed as reduction in viral infection measured after 1 day by luciferase reporter gene assay based luminiscence assay; format: functional, organism-based; details: Human immunodeficiency virus 1, NL4-3, TZM-bl, 24 h
Procedure, shortened: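 TZM-bl cells got a single-round infection with 800 TCID50 of NL4-3 at various compound concentrations, top concentration 100 ng/mL. Luminescence was read 1 day post-infection. EC50 is the concentration giving a 50% decrease in luciferase RLU versus control wells, determined in at least triplicate.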

[2] = tested on: Human immunodeficiency virus 1; assay: Antiviral activity against wild type HIV-1 3B infected in human MT4 cells assessed as inhibition of virus-induced cytopathic effect measured after 5 days by MTT assay; format: functional, organism-based; details: Human immunodeficiency virus 1, 3B, MT4, 120 h
Procedure, shortened: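 MT-4 cells at 6 × 10^5 cells/mL were infected with virus stock at 100–300 CCID50 in the presence of serial 5-fold compound dilutions, in triplicate wells. Viability was read by MTT reduction 5 days after infection, with absorbance at 540 and 690 nm and the median OD of three wells used. EC50 is the concentration giving 50% protection from viral cytopathicity.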

[3] = tested on: Human immunodeficiency virus 1; assay: Potency index, ratio of EFV EC50 to test compound EC50 for antiviral activity against HIV-1 harboring reverse transcriptase Y188L mutant infected in human MT4 cells assessed as inhibition of virus induced cytopathic effect measured after 5 days by MTT assay; format: functional; details: time 5 day
[4] = tested on: Human immunodeficiency virus 1; assay: Antiviral activity against HIV-1 harboring reverse transcriptase E138K mutant infected in human MT4 cells assessed as inhibition of virus induced cytopathic effect measured after 5 days by MTT assay; format: functional, organism-based; details: Human immunodeficiency virus 1, MT4, 120 h
Procedure, shortened: (§1)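 MT-4 cells, exponentially growing, resuspended at 6 × 10^5 cells/mL and infected with the mutant HIV-1 stock at 100–300 CCID50. Compounds were added as 5-fold serial dilutions, in triplicate wells, alongside mock-infected wells. After 5 days, viability was read by MTT reduction at 540 and 690 nm using the median OD of three wells. EC50 is the concentration giving 50% protection from viral cytopathogenicity.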

[5] = Cytotoxicity against human MT4 cells assessed as reduction in cell viability measured after 5 days by MTT assay; format: cell-based; details: time 5 day
Procedure, shortened: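 Mock-infected MT-4 cells (6 × 10^5 cells/mL) were run in parallel with the infected wells, under serial 5-fold compound dilutions in triplicate. MTT viability was read after 5 days and the median OD of three wells used. CC50 is the concentration that reduced OD540 of the mock-infected cells by 50%.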

[6] = tested on: Human immunodeficiency virus 1; assay: Antiviral activity against HIV-1 harboring reverse transcriptase K103N mutant infected in human MT4 cells assessed as inhibition of virus induced cytopathic effect measured after 5 days by MTT assay; format: functional, organism-based; details: Human immunodeficiency virus 1, MT4, 120 h; procedure, shortened: as §1
[7] = tested on: Human immunodeficiency virus 1; assay: Antiviral activity against HIV-1 harboring reverse transcriptase Y181C mutant infected in human MT4 cells assessed as inhibition of virus induced cytopathic effect measured after 5 days by MTT assay; format: functional, organism-based; details: Human immunodeficiency virus 1, MT4, 120 h; procedure, shortened: as §1
[8] = Antiviral activity against HIV-2 ROD infected in human MT4 cells assessed as protection against virus-induced cytopathic effect measured after 5 days by MTT assay; details: Human immunodeficiency virus 2, ISOLATE ROD, MT4, 120 h
[9] = Selectivity index, ratio of CC50 for human MT4 cells to EC50 for wild type HIV-1 3B infected in human MT4 cells; format: toxicity, cell-based; details: read-out: Ratio CC50/EC50
[10] = Selectivity index, ratio of CC50 for human TZM-bl cells to EC50 for wild type HIV1 NL4-3 infected in human TZM-bl cells; format: toxicity, cell-based; details: read-out: Ratio CC50/EC50
Procedure, shortened: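 Selectivity index is CC50/EC50, with both values from the TZM-bl assays: NL4-3 single-round luciferase infection and CytoTox-Glo viability, each over 1 day.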

[11] = tested on: Human immunodeficiency virus 1; assay: Antiviral activity against HIV-1 harboring reverse transcriptase RES056 mutant infected in human MT4 cells assessed as inhibition of virus induced cytopathic effect measured after 5 days by MTT assay; format: functional, organism-based; details: Human immunodeficiency virus 1, MT4, 120 h; procedure, shortened: as §1
[12] = Cytotoxicity against human TZM-bl cells assessed as reduction in cell viability measured after 1 day by CytoTox-Glo assay; format: cell-based
Procedure, shortened: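 TZM-bl cells were cultured 1 day with various compound concentrations, in parallel with the antiviral assay, top concentration 100 ng/mL. Viable cells were measured by CytoTox-Glo. CC50 is the concentration causing a 50% reduction in cell viability.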

[13] = tested on: Human immunodeficiency virus 1; assay: Antiviral activity against HIV-1 harboring reverse transcriptase L100I mutant infected in human MT4 cells assessed as inhibition of virus induced cytopathic effect measured after 5 days by MTT assay; format: functional, organism-based; details: Human immunodeficiency virus 1, MT4, 120 h; procedure, shortened: as §1
[14] = tested on: Human immunodeficiency virus 1; assay: Antiviral activity against HIV-1 harboring reverse transcriptase F227L/V106A mutant infected in human MT4 cells assessed as inhibition of virus induced cytopathic effect measured after 5 days by MTT assay; format: functional, organism-based; details: Human immunodeficiency virus 1, MT4, 120 h; procedure, shortened: as §1
[15] = tested on: Human immunodeficiency virus 1; assay: Antiviral activity against HIV-1 harboring reverse transcriptase Y188L mutant infected in human MT4 cells assessed as inhibition of virus induced cytopathic effect measured after 5 days by MTT assay; format: functional, organism-based; details: Human immunodeficiency virus 1, MT4, 120 h; procedure, shortened: as §1
[16] = tested on: Human immunodeficiency virus 1; assay: Potency index, ratio of AZT EC50 to test compound EC50 for antiviral activity against wild type HIV-1 3B infected in human MT4 cells assessed as inhibition of virus-induced cytopathic effect measured after 5 days by MTT assay; format: functional; details: time 5 day
[17] = target: Human immunodeficiency virus type 1 reverse transcriptase (Human immunodeficiency virus 1, UniProt Q72547); assay: (§2) Inhibition of HIV-1 reverse transcriptase assessed as reduction in biotin-dUTP incorporation into cDNA incubated for 1 hr with DIG-dUTP, biotin-dUTP and dTTP followed by transferring onto streptavidin-coated plate and measured after 1 hr by ELISA
Procedure, shortened: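 Recombinant WT HIV-1 RT was tested with a Roche colorimetric kit. Enzyme, reconstituted template, DIG-dUTP, biotin-dUTP and dTTP were incubated 1 h at 37 °C in incubation buffer with or without inhibitor. The mix was then held 1 h at 37 °C on a streptavidin-coated plate, then anti-DIG-POD 1 h at 37 °C, then ABTS at 25 °C, and read at OD405.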

[18] = tested on: Human immunodeficiency virus 1; assay: Potency index, ratio of nevirapine EC50 to test compound EC50 for antiviral activity against wild type HIV-1 3B infected in human MT4 cells assessed as inhibition of virus-induced cytopathic effect measured after 5 days by MTT assay; format: functional; details: time 5 day
[19] = target: Human immunodeficiency virus type 1 reverse transcriptase (Human immunodeficiency virus 1) (UniProt Q72547); assay: as §2, with “Potency index, ratio of ETV IC50 to test compound IC50 for Inhibition” for “Inhibition”; details: time 2.0 hrs

Compound | EC50 [1] [nM] | EC50 [2] [nM] | Ratio EC50 [3] | EC50 [4] [nM] | CC50 at 120 h [5] [nM] | EC50 [6] [nM] | EC50 [7] [nM] | EC50 [8] [nM] | selectivity ratio [9] | selectivity ratio [10] | EC50 [11] [nM] | CC50 at 24 h [12] [nM] | EC50 [13] [nM] | EC50 [14] [nM] | EC50 [15] [nM] | Ratio EC50 [16] | IC50 [17] [nM] | Ratio EC50 [18] | Ratio IC50 [19]
COCCNC(=O)/C=C/c1cnc(Nc2ccc(C#N)cc2)nc1Oc1c(C)cc(C#N)cc1C | 4.48 | 7.8 | 1.6 | 16.5 | > 267000 | 13.7 | 98 | > 267000 | > 34300 | > 48 | 1490 | > 213 | 166 | 343 | 90.6 |  |  |  | 
C#CCNC(=O)/C=C/c1cnc(Nc2ccc(C#N)cc2)nc1Oc1c(C)cc(C#N)cc1C | 2.45 | 5.2 | 2.3 | 10.6 | 141000 | 10.4 | 61.8 | > 141000 | 26900 | > 91 | 1290 | > 222 | 113 | 402 | 64.5 | 3.5 | 59 | 16.2 | 6
